The values that follow come from ChEMBL document CHEMBL4725371, “A Novel Redox Modulator Induces a GPX4-Mediated Cell Death That Is Dependent on Iron and Reactive Oxygen Species” (J Med Chem, 2020).

Each structure is given as a SMILES string. Activity calls are given as the source filed them. No cut-off for these calls is given here.

The nature of series [1]: Drug level in mouse plasma treated with QD394 at 500 uM measured after 0.5 hrs by LC-MS/MS analysis.
Series [2] has as its system MIA PaCa-2. In words: Cytotoxicity against human MIA PaCa-2 cells measured after 72 hrs by MTT assay. The note with it: MIA PaCa-2, 72 h. The series is classed as functional, cell-based. Put shortly:
(§1)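 Cells were kept in RPMI 1640 with 10% FBS at 37 °C, 5% CO₂, under 35 passages. Cells were seeded, attached overnight and treated with compound or DMSO for 72 h. MTT was added at 0.3 mg/mL for 3 h, then dissolved in DMSO and read as absorbance at 570 nm. IC50 was fitted from the curve. Values are mean ± sd of three independent experiments.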

For another series, the system named is PANC-1. Briefly: Cytotoxicity against human PANC-1 cells measured after 72 hrs by MTT assay. The series is classed as functional, cell-based. Particulars: PANC-1, 72 h. An outline of the steps:
as §1
A general note: Tetrazolium dyes change colour on reduction, which living cells bring about.

The next series deals with BXPC-3. In words: Cytotoxicity against human BXPC-3 cells measured after 72 hrs by MTT assay. It is filed as functional, cell-based. Particulars: BXPC-3, 72 h. Put shortly: as §1
Series [3] has as its system MIA PaCa-2. In words: Inhibition glutathione synthesis in human MIA PaCa-2 cells at 1 to 2 uM measured after 2 to 4 hrs by GSH/GSSG-glo assay. It is filed as functional, cell-based. The note with it: dose microM 1-2, time hrs 2-4. Put shortly:
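GSH/GSSG-Glo luminescent assay: 15,000–20,000 MIA PaCa-2 cells per well, attached overnight, treated 2 h and 4 h. Cells were lysed with total or oxidized glutathione reagent, then luciferin generation (30 min, room temperature) and detection reagents added. Luminescence was read after 15 min. Ratio was computed from net RLU as (total − GSSG)/(GSSG/2).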

In the case of `COc1c(Nc2ccc(N3CCN(C)CC3)cc2)cc(OC)c2ncncc12`, the Drug uptake entry in series [1] is “Active”.
With `CN1CCN(c2ccc(NC3=C(SCC(N)C(=O)O)C(=O)c4ncncc4C3=O)cc2)CC1` (stereo unspecified), the Drug uptake entry in series [1] is reported as “Active”.
As for `CN1CCN(c2ccc(NC3C(=O)c4cncnc4C(=O)C3O)cc2)CC1` (stereo unspecified), the Drug uptake entry in series [1] is recorded as “Active”.
As a reminder, the IC50 is the concentration that inhibits the measured activity by half. With `O=C1C(Nc2ccc(-c3cc(Cl)cc(Cl)c3)cc2)=CC(=O)c2ncncc21`, the IC50 with MIA PaCa-2 [2] turned out to be 3100 nM; in the series on PANC-1, 1900 nM; in the series on BXPC-3, 3300 nM.
With `CN1C(O)CN(c2ccc(NC3=CC(=O)c4ncncc4C3=O)cc2)CC1O` (stereo unspecified), the Drug uptake entry in series [1] is “Active”.
Regarding `O=C1C(Nc2ccc(C3CCCCC3)cc2)=CC(=O)c2ncncc21`, the IC50 in the series with MIA PaCa-2 [2] was found to be 1200 nM; with PANC-1 it was 900 nM; with BXPC-3 it was 500 nM.
As to `O=C1C(Nc2ccc(-c3ccccn3)cc2)=CC(=O)c2ncncc21`, the IC50 in the series with MIA PaCa-2 [2] was 2000 nM; in the series on PANC-1 it was 800 nM; with BXPC-3 it was 2700 nM.
Consider `O=C1C(Nc2cccc3c2Cc2ccccc2-3)=CC(=O)c2ncncc21`, for which the IC50 came out at 3100 nM with MIA PaCa-2 [2], 4700 nM with PANC-1 and 4500 nM in the series with BXPC-3.
For the compound `O=C1C(Nc2ccc3c(c2)Cc2ccccc2-3)=CC(=O)c2ncncc21`, the IC50 in the series on MIA PaCa-2 [2] was found to be 2200 nM; in the series with PANC-1, 1600 nM; in the series with BXPC-3 it was 2600 nM.
Regarding `O=C1C(Nc2cccc(-c3ccccc3)c2)=CC(=O)c2ncncc21`, the IC50 was found to be 2400 nM in the series with MIA PaCa-2 [2], 2300 nM with PANC-1 and 5100 nM with BXPC-3.
As to `O=C1C(Nc2ccc(N3CCCCC3)cc2)=CC(=O)c2ncncc21`, the IC50 in the series with MIA PaCa-2 [2] is 2400 nM; in the series on PANC-1, 1400 nM; in the series with BXPC-3, 2500 nM.
For `O=C1C(Nc2ccc(N3CCOCC3)cc2)=CC(=O)c2ncncc21`, in that order: 1500 nM, 800 nM and 2300 nM.
With `CCc1ccc(-c2ccc(NC3=CC(=O)c4ncncc4C3=O)cc2)cc1`, the concentration for half-maximal inhibition (IC50) with MIA PaCa-2 [2] came out at 1500 nM; with PANC-1, 2300 nM; in the series on BXPC-3, 1600 nM.
Take `CCCCS(=N)(=O)CCC(N)C(=O)O` (stereo unspecified): in the series with MIA PaCa-2 [3], the inhibition result was “Active”.
For `O=C1C(Nc2ccc(-c3ccc(Cl)cc3)cc2)=CC(=O)c2ncncc21`, the IC50 in the series on MIA PaCa-2 [2] was 9700 nM; with PANC-1 it was 4400 nM; in the series with BXPC-3, 10100 nM.
With `CN1CCN(c2ccc(NC3=CC(=O)c4ncncc4C3=O)cc2)C(O)C1` (stereo unspecified), the Drug uptake result in series [1] is listed as “Active”.
